A value given as a limit tells only on which side of the number the result lay.

Consider four molecules from ChEMBL document CHEMBL4321859, “Unforeseen Possibilities To Investigate the Regulation of Polyamine Metabolism Revealed by Novel C-Methylated Spermine Derivatives” (J Med Chem, 2019).

Data set [1] in a line: Drug uptake in human DU145 cells assessed as reduction in [14C]-spermine uptake at 1 to 100 uM by competition based assay. It counts as ADME, cell-based. The note with it: du-145, 100 µM.
Data set [2] deals with DU-145. In words: Downregulation of intracellular putrescine level in human DU145 Cells assessed per ug DNA at 100 uM after 6 hrs by HPLC method (reference value: 40 +/- 2 pmol/ug). The class given is functional. Summed up:
(§1)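 DU145 cells exposed to 100 μM analogue for 6 h or 3 days, with or without 1 mM aminoguanidine. Cells were lysed in 50 mM potassium phosphate pH 7.2 with EDTA, Triton X-100 and DTT. Lysate was mixed with sulphosalicylic acid containing diaminoheptane as internal standard. Polyamines, analogue and MeSpd were measured by HPLC and normalized to DNA (PicoGreen), expressed as pmol/μg DNA. Means ± SD, n = 3.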

The test system of data set [3] is DU-145. In words: Downregulation of intracellular putrescine level in human DU145 Cells assessed per ug DNA at 100 uM after 3 days by HPLC method (reference value: 19 +/- 2 pmol/ug). It counts as functional. In short, it runs like this: as §1
For data set [4], the system named is DU-145. In words: Downregulation of intracellular spermidine level in human DU145 Cells assessed per ug DNA at 100 uM after 6 hrs by HPLC method (reference value: 134 +/- 7 pmol/ug). It counts as functional. Summed up:
as §1

In data set [5] the test system is DU-145. In words: Downregulation of intracellular spermidine level in human DU145 Cells assessed per ug DNA at 100 uM after 3 days by HPLC method (reference value: 123 +/- 3 pmol/ug). The class given is functional. Summed up:
as §1

Data set [6] concerns DU-145. In words: Downregulation of intracellular spermidine level in human DU145 Cells assessed per ug DNA at 100 uM after 3 days in presence of SSAO inhibitor aminoguanidine by HPLC method (reference value: 175 +/- 5 pmol/ug). It counts as functional. Summed up: as §1
The subject of data set [7] is DU-145. The experiment in a line: Downregulation of intracellular spermine level in human DU145 Cells at 100 uM after 6 hrs by HPLC method (reference value: 106 +/- 4 pmol/ug). It counts as functional. In short, it runs like this: as §1
Data set [8] relates to DU-145. The experiment in a line: Downregulation of intracellular spermine level in human DU145 Cells at 100 uM after 3 days by HPLC method (reference value: 102 +/- 4 pmol/ug). The class given is functional. In short, it runs like this:
as §1

For data set [9], the system named is DU-145. The experiment in a line: Downregulation of intracellular spermine level in human DU145 Cells assessed per ug DNA at 100 uM after 3 days in presence of SSAO inhibitor aminoguanidine by HPLC method (reference value: 157 +/- 8 pmol/ug). It counts as functional. In short, it runs like this:
as §1

For data set [10], the system named is DU-145. In words: Downregulation of intracellular N1-acetylspermidine level in human DU145 cells assessed per ug DNA at 100 uM after 6 hrs by HPLC method (Rvb < 3 pmol/ug). The class given is functional. Summed up:
as §1

The subject of data set [11] is DU-145. The experiment in a line: Downregulation of intracellular N1-acetylspermidine level in human DU145 cells assessed per ug DNA at 100 uM after 3 days by HPLC method (reference value: 3 pmol/ug). It counts as functional. Summed up:
as §1

In data set [12] the test system is DU-145. In words: Downregulation of intracellular N1-acetylspermidine level in human DU145 cells assessed per ug DNA at 100 uM after 3 days in presence of SSAO inhibitor aminoguanidine by HPLC method (reference value: 3 +/- 1 pmol/ug). It counts as functional. In short, it runs like this: as §1
Data set [13] can be described thus: Drug level in human DU145 cells assessed per ug DNA at 100 uM after 6 hrs by HPLC method. The class given is ADME, cell-based. The note with it: du-145, 6 h. In short, it runs like this:
as §1

A short description of data set [14]: Drug level in human DU145 cells assessed per ug DNA at 100 uM after 3 days by HPLC method. The note with it: du-145, 72 h. It counts as ADME, cell-based. In short, it runs like this:
as §1

A short description of data set [15]: Drug level in human DU145 cells at 100 uM in presence of SSAO inhibitor aminoguanidine after 3 days by HPLC method. It counts as ADME, cell-based. The note with it: du-145, 72 h. In short, it runs like this: as §1
A short description of data set [16]: Drug metabolism in human DU145 cells at 100 uM assessed as methylspermidine metabolite level assessed per ug DNA after 3 days by HPLC method. It counts as ADME, cell-based. The note with it: du-145, 72 h. In short, it runs like this: as §1
Data set [17] is described as follows: Drug metabolism in human DU145 cells at 100 uM assessed as methylspermidine metabolite level assessed per ug DNA in presence of SSAO inhibitor aminoguanidine after 3 days by HPLC method. The class given is ADME, cell-based. The note with it: du-145, 72 h. In short, it runs like this:
as §1

Data set [18] deals with Peroxisomal N(1)-acetyl-spermine/spermidine oxidase (Homo sapiens, UniProt Q6QHF9). In words: (§2) Inhibition of recombinant human APAO at 50 uM using N1-acetylspermidine level as substrate relative to control. The note with it: 50 µM. In short, it runs like this:
(§3)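 Competition with natural substrate at fixed 50 μM: spermine for purified bovine plasma SSAO and human recombinant SMOX, N1-acetylspermidine for human recombinant APAO. Analogue tested at 50 μM, with activity expressed relative to reaction without analogue.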

For data set [19], the system named is DU-145. The experiment in a line: Cytotoxicity against human DU145 cells at 100 uM after 3 days. The class given is cell-based. Conditions: du-145, 72 h; call rule not given here. Summed up:
(§4)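 DU145 cells grown in high-glucose DMEM with 10% heat-inactivated FBS, 2 mM L-glutamine and gentamycin at 37 °C, 5% CO2. Treated 3 days with 100 μM analogue, with or without 1 mM aminoguanidine. Cells harvested by trypsinization and counted electronically (Coulter counter). Means ± SD, n = 3.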

For data set [20], the system named is DU-145. In words: Cytotoxicity against human DU145 cells at 100 uM in presence of SSAO inhibitor aminoguanidine after 3 days. The class given is cell-based. Conditions: du-145, 72 h. In short, it runs like this: as §4
The nature of data set [21]: Drug metabolism in human DU145 cells at 100 uM assessed as methylspermidine metabolite level assessed per ug DNA after 6 hrs by HPLC method. The class given is ADME, cell-based. The note with it: du-145, 6 h. In short, it runs like this: as §1
Data set [22] addresses T1, Amine oxidase [copper-containing] 3 (Bos taurus, UniProt Q9TTK6).
T1 sequence (Q9TTK6 whole entry): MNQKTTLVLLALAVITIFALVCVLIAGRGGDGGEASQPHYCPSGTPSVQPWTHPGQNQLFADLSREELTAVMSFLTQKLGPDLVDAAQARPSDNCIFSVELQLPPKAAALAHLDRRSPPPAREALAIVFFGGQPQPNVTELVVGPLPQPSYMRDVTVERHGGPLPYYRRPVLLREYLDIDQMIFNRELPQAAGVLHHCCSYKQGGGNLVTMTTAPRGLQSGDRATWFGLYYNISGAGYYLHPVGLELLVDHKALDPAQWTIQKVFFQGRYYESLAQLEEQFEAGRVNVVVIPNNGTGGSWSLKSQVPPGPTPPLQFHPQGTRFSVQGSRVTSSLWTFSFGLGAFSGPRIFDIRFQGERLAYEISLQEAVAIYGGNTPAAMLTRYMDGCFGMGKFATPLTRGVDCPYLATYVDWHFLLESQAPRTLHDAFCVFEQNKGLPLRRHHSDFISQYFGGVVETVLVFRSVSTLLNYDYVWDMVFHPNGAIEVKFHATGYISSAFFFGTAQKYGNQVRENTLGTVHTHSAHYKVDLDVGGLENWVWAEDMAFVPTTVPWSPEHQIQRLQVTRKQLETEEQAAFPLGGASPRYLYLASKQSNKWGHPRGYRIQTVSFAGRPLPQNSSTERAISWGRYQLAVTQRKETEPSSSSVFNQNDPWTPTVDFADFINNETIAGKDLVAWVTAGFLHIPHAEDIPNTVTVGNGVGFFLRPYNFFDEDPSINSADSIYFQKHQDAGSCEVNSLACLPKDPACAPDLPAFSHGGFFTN
In words: Substrate activity at bovine plasma SSAO at 5 mM relative to spermine. The class given is ADME. The note with it: cattle, 5000 µM. In short, it runs like this: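 Purified bovine plasma SSAO given analogue as substrate at 5 mM, the same saturating concentration used for spermine. Activity compared with spermine. Means ± SD, n = 3.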

Data set [23] deals with APAO (peroxisomal N(1)-acetyl-spermine/spermidine oxidase) (Homo sapiens, UniProt Q6QHF9). Described as §2. The note with it: recombinant human APAO, probe N1-acetylspermidine. In short, it runs like this:
as §3

Sequence of Peroxisomal N(1)-acetyl-spermine/spermidine oxidase (Q6QHF9 whole entry): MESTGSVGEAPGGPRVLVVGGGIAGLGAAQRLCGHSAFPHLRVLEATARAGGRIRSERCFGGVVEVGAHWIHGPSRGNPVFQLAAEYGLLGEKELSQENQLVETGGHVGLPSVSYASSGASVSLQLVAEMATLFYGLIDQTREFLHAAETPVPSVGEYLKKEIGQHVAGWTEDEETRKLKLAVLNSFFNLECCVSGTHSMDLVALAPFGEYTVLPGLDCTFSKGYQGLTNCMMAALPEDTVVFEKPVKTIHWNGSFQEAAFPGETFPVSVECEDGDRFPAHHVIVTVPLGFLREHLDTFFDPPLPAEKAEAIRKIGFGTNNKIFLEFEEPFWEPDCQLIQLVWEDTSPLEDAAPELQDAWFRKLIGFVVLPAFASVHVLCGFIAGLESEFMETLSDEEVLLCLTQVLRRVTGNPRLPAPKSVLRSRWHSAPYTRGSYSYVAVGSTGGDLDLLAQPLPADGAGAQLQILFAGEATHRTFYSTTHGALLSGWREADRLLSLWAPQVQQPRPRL
Sequence of APAO (peroxisomal N(1)-acetyl-spermine/spermidine oxidase) (Q6QHF9 whole entry): as above

Turning to `CC(N)CCNCCCCNCCC(C)N` (stereo unspecified), the Activity result in [1] is reported as “Active”; with DU-145 [2] it was 15 pmol; in the data set on DU-145 [3], <3 pmol; in the data set on DU-145 [4], 105 pmol; in the data set on DU-145 [5] it was 13 pmol; with DU-145 [6], 3 pmol. Further, the Activity in the data set with DU-145 [7] is on record as 84 pmol; in the data set on DU-145 [8] it was 27 pmol; with DU-145 [9] it was 19 pmol; with DU-145 [10], 5 pmol; in the data set on DU-145 [11], <3 pmol; in the data set on DU-145 [12], <3 pmol. Also, the Activity result in the data set on DU-145 [19] and in the data set on DU-145 [20] was “Non-Toxic” throughout. Besides, the figures for the Drug uptake in data set [13], in [14] and in [15] were 70 pmol, 168 pmol and 217 pmol, respectively. Moreover, the Drug metabolism in data set [16] was 4 pmol; in [17], 10 pmol. For the same molecule, the “inhibition (INH)” value in data set [18] was “Not Active”.

Take `CC(CCN)NCCCCNC(C)CCN` (stereo unspecified): the Activity result in data set [1] was “Active”; in the data set with DU-145 [2], 27 pmol; in the data set on DU-145 [3], 12 pmol; with DU-145 [4] it was 79 pmol; in the data set on DU-145 [5], 34 pmol; in the data set on DU-145 [6], 31 pmol. The Activity with DU-145 [7] was 80 pmol; in the data set on DU-145 [8], 69 pmol; in the data set on DU-145 [9], 68 pmol; with DU-145 [10], 3 pmol; in the data set with DU-145 [11], <3 pmol; in data set [22], 30%. Also, the Activity entry with DU-145 [19] and in the data set on DU-145 [20] was “Non-Toxic” each time. The Drug uptake was found to be 26 pmol in data set [13], 29 pmol in data set [14] and 191 pmol in [15]. In addition, the Drug metabolism in data set [21] is given as 34 pmol; in data set [16], 116 pmol; in [17], 44 pmol. For the same molecule, the inhibition at 50 µM in [23] came out at 45%.

On to `CC(CN)CNCCCCNCC(C)CN` (stereo unspecified), for which the Activity entry in data set [1] is “Active”; in the data set with DU-145 [2] it was 10 pmol; in the data set on DU-145 [3] it was <3 pmol; in the data set on DU-145 [4] it was 99 pmol; in the data set on DU-145 [5], 13 pmol; with DU-145 [6] it was <3 pmol. Further, the Activity with DU-145 [7] was 76 pmol; in the data set on DU-145 [8] it was 40 pmol; in the data set with DU-145 [9], 33 pmol; in the data set with DU-145 [10] it was 4 pmol; in the data set with DU-145 [19], “Non-Toxic”; in the data set with DU-145 [20] it was “Non-Toxic”. The Drug uptake is recorded as 59 pmol in [13], 147 pmol in [14] and 222 pmol in [15]. Also, the Drug metabolism in data set [16] was 20 pmol. Moreover, the “inhibition (INH)” value in data set [18] is “Not Active”.

Turning to `NCCCNCCCCNCCCN` [SPERMINE], the Activity result in data set [1] is given as “Active”; in the data set with DU-145 [19], “Non-Toxic”; in the data set with DU-145 [20] it was “Toxic”.

In general, inhibition refers to the relative decrease from the control value, in per cent.
